Here are results for four compounds from publication PMC6872935 (Nature materials, 2019).

In data set [1] the test system is DNA methyltransferase (DNMT). As to the kind of experiment: DNMT activity/inhibition assay kit on nuclear extracts of treated cells. The settings on record: HCT116 cells, 500 μM for 3 h, measured 48 h later, n=3. The class given is cell-based, human. In a few lines: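 5×10⁶ HCT116 cells were incubated 3 h at 37 °C with or without 500 μM test compound, washed three times and cultured in fresh McCoy's 5A. After 48 h, nuclear proteins were extracted with a kit and quantified by Bradford assay. DNMT activity was measured with an activity/inhibition kit using 8 μg nuclear protein per well.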

In data set [2] the test system is HCT116 cells. As to the kind of experiment: CEST MRI of incubated cells. The following applies: 500 μM, 3 h; for CEST signal, fold less compared to Olsa-RVRR: after subtracting values of non-treated cells; for OlsaCEST signal, fold larger compared to free olsalazine: in vitro. The class given is cell-based, human.
Data set [3] is described as follows: TEM and DLS of nanoparticle formation. In kind it is physicochemical. The settings on record: 250 μM GSH + 0.5 nmol U-1 furin, 12 h, furin buffer. In a few lines: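 25 μM test compound was incubated 12 h in furin buffer with 250 μM GSH and 0.5 nmol U⁻¹ furin. The resulting particles were examined by TEM, and their size distribution was measured by DLS.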
A further data set addresses furin (Homo sapiens, UniProt P09958). The experiment in a line: Furin-controlled condensation in solution followed by HPLC. The settings on record: 25 μM, 250 μM GSH + 0.5 nmol U-1 furin, 12 h, 37 °C. The class given is biochemical. In a few lines:
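25 μM test compound was incubated with 250 μM GSH at 37 °C, pH 7.4. Reduction alone ran 2 h; with 0.5 nmol U⁻¹ furin added, incubation ran 12 h. Reduced, cleaved and condensed products were followed by HPLC. Conversion to dimer was tracked as a function of time.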

Another data set relates to LoVo cells. As to the kind of experiment: 3D-SIM super-resolution fluorescence imaging of cells. In kind it is cell-based, human. The following applies: 8 μM, 3 h. The procedure, abridged: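 Cells were incubated 3 h with 8 μM Alexa-conjugated test probe or free Alexa 488 dye, then washed three times with PBS. They were fixed in 4% paraformaldehyde for 10 min, washed again and mounted with DAPI-containing medium. 3D-SIM used 405 nm (DAPI) and 488 nm (Alexa 488) excitation. Experiments were repeated three times.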

Data set [4] relates to HCT116 cells. The experiment in a line: 3D-SIM super-resolution fluorescence imaging of cells. The class given is cell-based, human. The following applies: 8 μM, 3 h. The procedure, abridged:
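Cells were exposed for 3 h to 8 μM test compound or free Alexa 488, PBS-washed, fixed 10 min in 4% paraformaldehyde and mounted in DAPI-containing medium. Super-resolution images were acquired with simultaneous 405 nm (DAPI) and 488 nm (Alexa 488) excitation. Experiments were repeated three times.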

The test system of another data set is HCT116 and LoVo tumors. As to the kind of experiment: 3D-SIM imaging of resected tumors. The class given is in vivo, NU/J nude mouse. The following applies: 50 nmol i.v., tumors resected at 2 h post-injection. In a few lines:
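Female NU/J nude mice, 6-8 weeks old, carried s.c. xenografts of 1×10⁶ HCT116 and 1×10⁶ LoVo cells. Each received 50 nmol of test compound or free Alexa 488 i.v.; tumors were resected at 2 h. Tissue was formalin-fixed overnight, cryoprotected overnight in 30% w/v sucrose at 4 °C, OCT-embedded, cut at 10 μm and DAPI-mounted. Imaging used 405/488 nm excitation.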

A short description of data set [5]: In vitro CEST MRI of solutions. In kind it is physicochemical. The following applies: 11.7 T, 37 °C. In a few lines:
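Compound (0.625–10 mM) was dissolved in 10 mM PBS and titrated with 3 M HCl/NaOH to pH 5.0–8.0. Samples in 1 mm capillaries were held at 37 °C at 11.7 T. RARE CEST used TR/TE 6,000/5 ms, B₁ 3.6 μT, and offsets −12 to 12 ppm in 0.3 ppm steps. B₀ was WASSR-corrected. MTR_asym was computed from ±Δω signals over S₀; exchange rate came from QUESP across saturation powers.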

Data set [6] has as its system HCT116 cells. As to the kind of experiment: Cell viability, acridine orange/propidium iodide counting. In kind it is cell-based, human. The following applies: 48 h incubation.
In data set [7] the test system is HCT116 tumor. The experiment in a line: Anti-tumor treatment response. In kind it is in vivo, NU/J nude mice. The following applies: 0.1 mmol/kg i.v., Q3D×8, n=4 mice. In a few lines: (§1)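 At 50–100 mm³, mice were randomised into three groups (n=4). Groups received i.v. 0.1 mmol/kg test compound, parent drug or PBS, all in 1% DMSO, every 3 days (Q3D×8). Caliper volume = (smallest dimension)² × largest × 0.5. Day-33 volumes were expressed relative to PBS.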

A short description of data set [8]: Ex vivo CEST MRI of organs. The settings on record: 0.2 mmol/kg i.v.; 2 h p.i. for Olsa-RVRR, 0.5 h p.i. for olsalazine; n=4 mice. In kind it is in vivo, NU/J nude mice. In a few lines: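 Female nude mice carried s.c. HCT116 (left flank) and LoVo (right flank) xenografts of 100-200 mm³. They received 0.2 mmol/kg test compound i.v. in PBS with 1% DMSO and were killed at 2 h or 30 min. Major organs were placed in PBS in a sealed well plate for CEST imaging. Signal was computed as MTR_asym, expressed relative to muscle; mean±SD, n=4.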

Data set [9] deals with HCT116 tumor. The experiment in a line: In vivo CEST MRI of tumor xenograft. More on the design: species or system NU/J nude mice. The following applies: 0.2 mmol/kg i.v.; no significant difference between HCT116 and LoVo tumors. The procedure, abridged:
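Female NU/J nude mice bore s.c. HCT116 (left flank) and LoVo (right flank) xenografts, 1×10⁶ cells each. At 100–200 mm³, mice received i.v. 0.2 mmol/kg test compound or parent drug in PBS with 1% DMSO. Serial CEST MRI over 24 h at 11.7 T used RARE, TR/TE 5,000/3.7 ms, B₁ 3.6 μT, t_sat 4 s, and offsets ±7.4–12.6 ppm. The 0 h MTR_asym was subtracted; n=4 mice.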

The next data set concerns LoVo tumor. As to the kind of experiment: Anti-tumor treatment response. In kind it is in vivo, NU/J nude mice. The settings on record: 0.1 mmol/kg i.v., Q3D×8, n=4 mice. In a few lines:
as §1

Data set [10] in a line: Mouse body weight during treatment. In kind it is in vivo, NU/J nude mice. The settings on record: 0.1 mmol/kg i.v., Q3D×8, n=4 mice. The procedure, abridged: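 Female NU/J nude mice, 6-8 weeks old, carried s.c. xenografts of 1×10⁶ HCT116 (left flank) and 1×10⁶ LoVo (right flank) cells. Repeated i.v. dosing (QD3×8) began after tumor cell injection, with a PBS control group. Body weight was recorded over time and reported as mean±SD, n=4 mice.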

Sequence of furin (P09958 108-595 limits assumed): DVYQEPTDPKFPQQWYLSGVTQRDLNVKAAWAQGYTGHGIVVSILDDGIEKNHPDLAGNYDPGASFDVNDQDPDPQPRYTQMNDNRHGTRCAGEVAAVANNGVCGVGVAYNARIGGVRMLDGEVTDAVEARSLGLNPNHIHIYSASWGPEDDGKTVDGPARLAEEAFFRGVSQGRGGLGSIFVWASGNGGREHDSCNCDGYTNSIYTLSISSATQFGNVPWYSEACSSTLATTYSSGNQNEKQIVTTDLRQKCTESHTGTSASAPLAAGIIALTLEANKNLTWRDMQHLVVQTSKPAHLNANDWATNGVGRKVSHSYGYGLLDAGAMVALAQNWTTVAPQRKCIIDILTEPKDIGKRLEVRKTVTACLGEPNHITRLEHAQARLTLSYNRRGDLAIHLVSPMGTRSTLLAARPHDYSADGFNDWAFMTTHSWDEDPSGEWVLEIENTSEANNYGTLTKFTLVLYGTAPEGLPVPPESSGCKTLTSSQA

“Ac-Arg-Val-Arg-Arg-Cys(StBu)-Lys(olsalazine) [CTR2]”: the DNMT inhibition result in [1] is given as “no significant DNMT inhibition”. Also, in the data set on HCT116 cells [2], the “CEST signal, fold less compared to Olsa-RVRR” value is reported as 5.2 fold and the “OlsaCEST signal, fold larger compared to free olsalazine” value turned out to be 2.3 fold. Besides, the “nanoparticle formation with GSH and furin (TEM)” value in data set [3] is reported as “no nanoparticles were formed”. For the same compound, the “furin cleavage of the reduced compound” value on furin is recorded as “cleaved to cleaved CTR2 without condensation”.
Take “Ac-Arg-Val-Arg-Arg-Cys(StBu)-Lys(Alexa 488)-2-cyanobenzothiazole [Alexa-RVRR]”: the “intracellular green fluorescence (3D-SIM)” value in the data set with LoVo cells is on record as “much less”; in the data set with HCT116 cells [4], “clustering of green fluorescent nanoparticles”. In addition, the “green fluorescent nanoparticles in tumors (3D-SIM)” value with HCT116 and LoVo tumors is recorded as “much higher quantity of green fluorescent nanoparticles”.
Turning to RKRCRV [CTR1], the DNMT inhibition entry in [1] is given as “no significant DNMT inhibition”. Moreover, in the data set on HCT116 cells [2], the “CEST signal, fold less compared to Olsa-RVRR” value is on record as 4.4 fold and the “OlsaCEST signal, fold larger compared to free olsalazine” value came out at 2.8 fold. Besides, the “nanoparticle formation with GSH and furin (TEM)” value in [3] is recorded as “no nanoparticles were formed”. The “furin cleavage of the reduced compound” value on furin is recorded as “could not be further cleaved”.
As for `O=C(O)c1cc(/N=N/c2ccc(O)c(C(=O)O)c2)ccc1O` [olsalazine], the “CEST peak offset from the water proton signal” value in data set [5] (10 mM in PBS) was ~ 9.8 ppm. The “proton exchange rate (kex)” value in data set [5] (10 mM, pH 7.4, QUESP method) was 697 Hz. Besides, in the data set on HCT116 cells [6], the “dose to obtain a toxic effect comparable to Olsa-RVRR at 125 μM” value was found to be 2.5 mM. Further, the “fold dose increase needed versus Olsa-RVRR for comparable toxic effect” value with HCT116 cells [6] worked out at 20 fold. The DNMT inhibition result in [1] is “no significant DNMT inhibition”. For the same compound, the “average tumor volume at day 33 compared to PBS control group set at 100%” value is reported as ~ 88% with HCT116 tumor [7] and 86% with LoVo tumor. Also, the “OlsaCEST signal versus non-incubated cells” value in the data set on HCT116 cells [2] (p>0.05) is “no significant difference between free olsalazine-incubated cells and non-incubated cells”. Also, the “organ distribution of OlsaCEST signal ex vivo” value in data set [8] is recorded as “both tumor sites showed comparable CEST signals”. Also, the “maximum OlsaCEST intensity in tumors at 0.5 h p.i.” value in the data set on HCT116 tumor [9] is ~ 1.8%. Also, the body weight entry in [10] is recorded as “did not show any significant differences in body weight”.
